Measured values: ChEMBL document CHEMBL2331355, “Synthesis, structure activity relationship and mode of action of 3-substitutedphenyl-1-(2,2,8,8-tetramethyl-3,4,9,10-tetrahydro-2H,8H-pyrano[2,3-f]chromen-6-yl)-propenones as novel anticancer agents in human leukaemia HL-60 cells” (Eur J Med Chem, 2013)
Active and inactive are the calls of the source. No cut-off for these calls is given here.

Assays:
[1] = system: Caco-2; test: Growth inhibition of human Caco2 cells at 50 uM after 48 hrs by MTT assay; format: functional; details: Caco-2, 48 h, read-out: GI
In short: (§1)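 Single-concentration MTT screen at 50 µM over 48 h in 96-well plates. Compounds giving >50% inhibition were rescreened at 30 µM. OD read at 570 nm, reference 620 nm. Result expressed as % growth inhibition versus untreated control. Mitomycin C, adriamycin or 5-fluorouracil used as positive controls. Mean ± SD of three independent experiments.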

[2] = system: MDA-MB-435; test: Growth inhibition of human MDA-MB-435 cells at 50 uM after 48 hrs by MTT assay; format: functional; details: MDA-MB-435, 48 h, read-out: GI; in short: as §1
[3] = system: MIA PaCa-2; test: Growth inhibition of human MIAPaCa2 cells at 50 uM after 48 hrs by MTT assay; format: functional; details: MIA PaCa-2, 48 h, read-out: GI; in short: as §1
[4] = system: ASPC1; test: Growth inhibition of human AsPC1 cells at 50 uM after 48 hrs by MTT assay; format: functional; details: ASPC1, 48 h, read-out: GI; in short: as §1
[5] = system: HL-60; test: Growth inhibition of human HL60 cells at 50 uM after 48 hrs by MTT assay; format: functional; details: HL-60, 48 h, read-out: GI; in short: as §1
[6] = system: MCF7; test: Growth inhibition of human MCF7 cells at 50 uM after 48 hrs by MTT assay; format: functional; details: MCF7, 48 h, read-out: GI; in short: as §1
[7] = system: PC-3; test: Growth inhibition of human PC3 cells at 50 uM after 48 hrs by MTT assay; format: functional; details: PC-3, 48 h, read-out: GI; in short: as §1
[8] = system: HL-60; test: Induction of apoptosis in human HL60 cells assessed as apoptotic bodies at 20 uM after 24 hrs by Hoechst 33258 staining; format: functional, cell-based
In short: (§2)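 HL-60 cells (1 × 10⁶/2 ml) treated 24 h at 15 and 20 µM, pelleted at 300 g and washed. Stained with Hoechst 33258, then examined under an inverted fluorescence microscope (10×, UV excitation) for nuclear condensation, blebbing and apoptotic bodies.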

[9] = system: HL-60; test: Induction of apoptosis in human HL60 cells assessed as nuclear blebbing after 24 hrs by Hoechst 33258 staining; format: functional, cell-based; in short: as §2
[10] = system: HL-60; test: Induction of apoptosis in human HL60 cells assessed as nuclear condensation after 24 hrs by Hoechst 33258 staining; format: functional, cell-based; in short: as §2
[11] = system: HL-60; test: Induction of mitochondrial membrane potential loss in human HL60 cells at 20 uM after 24 hrs by rhodamine-123 staining method (reference value: 7%); format: functional
In short: (§3)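 HL-60 cells (1 × 10⁶/2 ml/well) treated 24 h at 15 or 20 µM, then incubated with rhodamine-123 (200 nM) for 40 min. Loss of dye uptake measured by flow cytometry. Camptothecin (4 µM, 6 h) as positive control. Representative of three experiments.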

[12] = system: HL-60; test: Induction of mitochondrial membrane potential loss in human HL60 cells at 15 uM after 24 hrs by rhodamine-123 staining method (reference value: 7%); format: functional; in short: as §3
[13] = system: HL-60; test: Induction of apoptosis in human HL60 cells assessed as DNA fragmentation at 20 uM after 24 hrs by SDS-PAGE analysis; format: functional, cell-based; details: in the assay text read “agarose gel electrophoresis” for “SDS-PAGE analysis”
In short: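 HL-60 cells (2 × 10⁶/3 ml/well) treated at 20 µM for 24 h. Lysed, then digested with RNase (400 µg/ml, 37 °C, 90 min) and proteinase K (200 µg/ml, 50 °C, 1 h). DNA extracted with phenol/chloroform/isoamyl alcohol and alcohol-precipitated. Run on 1.8% agarose gel at 70 V for 1 h, stained with ethidium bromide, and scored for laddering.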

[14] = system: HL-60; test: Induction of apoptosis in human HL60 cells assessed as accumulation of sub-G0/G1 phase cells after 24 hrs by PI-staining based flow cytometric analysis; format: functional, cell-based
[15] = system: HL-60; test: Cell cycle arrest in human HL60 cells assessed as G2/M phase cells at 20 uM after 24 hrs by PI staining-based flow cytometric analysis (reference value: 3%); format: functional
[16] = system: HL-60; test: Cell cycle arrest in human HL60 cells assessed as G2/M phase cells at 15 uM after 24 hrs by PI staining-based flow cytometric analysis (reference value: 3%); format: functional
[17] = system: HL-60; test: Cell cycle arrest in human HL60 cells assessed as G2/M phase cells at 10 uM after 24 hrs by PI staining-based flow cytometric analysis (reference value: 3%); format: functional
[18] = system: HL-60; test: Cell cycle arrest in human HL60 cells assessed as G2/M phase cells at 5 uM after 24 hrs by PI staining-based flow cytometric analysis (reference value: 3%); format: functional
[19] = system: HL-60; test: Cell cycle arrest in human HL60 cells assessed as S phase cells at 20 uM after 24 hrs by PI staining-based flow cytometric analysis (reference value: 49%); format: functional
[20] = system: HL-60; test: Cell cycle arrest in human HL60 cells assessed as S phase cells at 15 uM after 24 hrs by PI staining-based flow cytometric analysis (reference value: 49%); format: functional
[21] = system: HL-60; test: Cell cycle arrest in human HL60 cells assessed as S phase cells at 10 uM after 24 hrs by PI staining-based flow cytometric analysis (reference value: 49%); format: functional
[22] = system: HL-60; test: Cell cycle arrest in human HL60 cells assessed as S phase cells at 5 uM after 24 hrs by PI staining-based flow cytometric analysis (reference value: 49%); format: functional
[23] = system: HL-60; test: Cell cycle arrest in human HL60 cells assessed as accumulation of G0/G1 phase cells at 20 uM after 24 hrs by PI staining-based flow cytometric analysis (reference value: 48%); format: functional
[24] = system: HL-60; test: Cell cycle arrest in human HL60 cells assessed as accumulation of G0/G1 phase cells at 15 uM after 24 hrs by PI staining-based flow cytometric analysis (reference value: 48%); format: functional
[25] = system: HL-60; test: Cell cycle arrest in human HL60 cells assessed as accumulation of G0/G1 phase cells at 10 uM after 24 hrs by PI staining-based flow cytometric analysis (reference value: 48%); format: functional
[26] = system: HL-60; test: Cell cycle arrest in human HL60 cells assessed as accumulation of G0/G1 phase cells at 5 uM after 24 hrs by PI staining-based flow cytometric analysis (reference value: 48%); format: functional
[27] = system: HL-60; test: Induction of apoptosis in human HL60 cells at 20 uM after 24 hrs by PI-staining based flow cytometric analysis (reference value: 0.7 %); format: functional
[28] = system: HL-60; test: Induction of apoptosis in human HL60 cells at 15 uM after 24 hrs by PI-staining based flow cytometric analysis (reference value: 0.7 %); format: functional
[29] = system: HL-60; test: Induction of apoptosis in human HL60 cells at 10 uM after 24 hrs by PI-staining based flow cytometric analysis (reference value: 0.7 %); format: functional
[30] = system: HL-60; test: Induction of apoptosis in human HL60 cells at 5 uM after 24 hrs by PI-staining based flow cytometric analysis (reference value: 0.7 %); format: functional
[31] = system: HL-60; test: Cell cycle arrest in human HL60 cells assessed as decrease in G2/M phase cells after 24 hrs by PI staining-based flow cytometric analysis; format: functional
[32] = system: HL-60; test: Cell cycle arrest in human HL60 cells assessed as decrease in S phase cells after 24 hrs by PI staining-based flow cytometric analysis; format: functional
[33] = system: HL-60; test: Cell cycle arrest in human HL60 cells assessed as accumulation of G0/G1 phase cells after 24 hrs by PI staining-based flow cytometric analysis; format: functional
[34] = system: HL-60; test: Cytotoxicity against human HL60 cells after 24 hrs by MTT assay; format: functional, cell-based; details: HL-60, 24 h
In short: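 HL-60 cells exposed 24 h to a range of concentrations, then MTT reduction measured. Untreated control OD taken as 100% viability; IC50 derived from the curve. Mean ± SD, n = 8 wells, three independent experiments.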

[35] = system: Caco-2; test: Cytotoxicity against human Caco2 cells after 48 hrs by MTT assay; format: functional, cell-based; details: Caco-2, 48 h
In short: (§4)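 MTT assay in 96-well plates, 48 h exposure across 1–100 µM. OD read at 570 nm against a 620 nm reference. Untreated control OD taken as 100% viability. IC50 derived from the concentration–response curves. Mean ± SD, n = 8 wells, from three independent experiments.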

[36] = system: MIA PaCa-2; test: Cytotoxicity against human MIAPaCa2 cells after 48 hrs by MTT assay; format: functional, cell-based; details: MIA PaCa-2, 48 h; in short: as §4
[37] = system: PC-3; test: Cytotoxicity against human PC3 cells after 48 hrs by MTT assay; format: functional, cell-based; details: PC-3, 48 h; in short: as §4
[38] = system: Caco-2; test: Growth inhibition of human Caco2 cells at 30 uM after 48 hrs by MTT assay; format: functional, cell-based; in short: as §1
[39] = system: MDA-MB-435; test: Growth inhibition of human MDA-MB-435 cells at 30 uM after 48 hrs by MTT assay; format: functional, cell-based; in short: as §1
[40] = system: PC-3; test: Growth inhibition of human PC3 cells at 30 uM after 48 hrs by MTT assay; format: functional, cell-based; in short: as §1
[41] = system: MCF7; test: Growth inhibition of human MCF7 cells at 30 uM after 48 hrs by MTT assay; format: functional, cell-based; in short: as §1
[42] = system: HL-60; test: Growth inhibition of human HL60 cells at 30 uM after 48 hrs by MTT assay; format: functional, cell-based; in short: as §1
[43] = system: ASPC1; test: Growth inhibition of human AsPC1 cells at 30 uM after 48 hrs by MTT assay; format: functional, cell-based; in short: as §1
[44] = system: MIA PaCa-2; test: Growth inhibition of human MIAPaCa2 cells at 30 uM after 48 hrs by MTT assay; format: functional, cell-based; in short: as §1

## Cc1ccc(/C=C/C(=O)c2cc3c(c4c2OC(C)(C)CC4)OC(C)(C)CC3)cc1
[1]
  inhibition of growth at 50 µM: 11%
[2]
  inhibition of growth at 50 µM: 38%
[3]
  inhibition of growth at 50 µM: 41%
[4]
  inhibition of growth at 50 µM: 2%
[5]
  inhibition of growth at 50 µM: 18%
[6]
  inhibition of growth at 50 µM: 15%
[7]
  inhibition of growth at 50 µM: 48%

## CC1(C)CCc2cc(C(=O)/C=C/c3ccc(C#N)cc3)c3c(c2O1)CCC(C)(C)O3
[8]
  Activity: Active
[9]
  Activity: Dose-dependent effect
[10]
  Activity: Dose-dependent effect
[11]
  Activity: 61%
[12]
  Activity: 49%
[13]
  Activity: Active
[14]
  Activity: Dose-dependent effect
[15]
  Activity: 3%
[16]
  Activity: 4%
[17]
  Activity: 5%
[18]
  Activity: 6%
[19]
  Activity: 9%
[20]
  Activity: 23%
[21]
  Activity: 39%
[22]
  Activity: 46%
[23]
  Activity: 88%
[24]
  Activity: 73%
[25]
  Activity: 56%
[26]
  Activity: 48%
[27]
  Activity: 71%
[28]
  Activity: 31%
[29]
  Activity: 11%
[30]
  Activity: 1%
[31]
  Activity: Dose-dependent effect
[32]
  Activity: Dose-dependent effect
[33]
  Activity: Dose-dependent effect
[34]
  IC50: 16 µM
[35]
  IC50: 12 µM
[36]
  IC50: 12 µM
[37]
  IC50: 7 µM
[38]
  growth inhibition (GI): Active
[39]
  growth inhibition (GI): Active
[40]
  growth inhibition (GI): Active
[41]
  growth inhibition (GI): Active
[42]
  growth inhibition (GI): Active
[43]
  growth inhibition (GI): Active
[44]
  growth inhibition (GI): Active
[1]
  inhibition of growth at 50 µM: 93%
[2]
  inhibition of growth at 50 µM: 88%
[3]
  inhibition of growth at 50 µM: 76%
[4]
  inhibition of growth at 50 µM: 48%
[5]
  inhibition of growth at 50 µM: 93%
[6]
  inhibition of growth at 50 µM: 78%
[7]
  inhibition of growth at 50 µM: 76%

## CC1(C)CCc2cc(C(=O)/C=C/c3ccc(F)cc3)c3c(c2O1)CCC(C)(C)O3
[1]
  inhibition of growth at 50 µM: 12%
[2]
  inhibition of growth at 50 µM: 52%
[3]
  inhibition of growth at 50 µM: 38%
[4]
  inhibition of growth at 50 µM: 28%
[5]
  inhibition of growth at 50 µM: 38%
[6]
  inhibition of growth at 50 µM: 17%
[7]
  inhibition of growth at 50 µM: 59%
